Experimental data taken from ChEMBL document CHEMBL3217512, “Indole/triazole conjugates are selective inhibitors and inducers of bacterial biofilms” (Medchemcomm, 2013).

How the values were obtained:
Escherichia coli [1] = experiment: Antimicrobial activity against Escherichia coli K-12 ER2718 assessed as effect on planktonic growth at 50 uM after 2 to 24 hrs; assay type: organism-based
In short: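 Growth curve analysis of planktonic bacteria with each biofilm inducer at 50 μM, used to assess toxicity.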

Staphylococcus aureus [2] = experiment: Antimicrobial activity against methicillin-resistant Staphylococcus aureus BAA 44 assessed as effect on planktonic growth at IC50 after 2 to 24 hrs; assay type: organism-based; details: in vivo
Escherichia coli [3] = experiment: Antimicrobial activity against Escherichia coli K-12 ER2718 assessed as effect on planktonic growth at PC75 after 2 to 24 hrs by colony count method; assay type: organism-based; details: in vivo
Escherichia coli [4] = experiment: Antimicrobial activity against Escherichia coli K-12 ER2718 assessed as effect on planktonic growth at PC25 in presence of N-(2-(4-(((3aR,8aR)-1,2,3,3a,8,8a-hexahydropyrrolo[2,3-b]indol-3a-yl)methyl)-1H-1,2,3-triazol-1-yl)ethyl)-4-hexylbenzamide; assay type: organism-based
Escherichia coli [5] = experiment: Antimicrobial activity against Escherichia coli K-12 ER2718 assessed as effect on planktonic growth at PC50 in presence of N-(2-(4-(((3aR,8aR)-1,2,3,3a,8,8a-hexahydropyrrolo[2,3-b]indol-3a-yl)methyl)-1H-1,2,3-triazol-1-yl)ethyl)-4-hexylbenzamide; assay type: organism-based; details: in vivo
Staphylococcus aureus [6] = experiment: Inhibition of biofilm formation in methicillin-resistant Staphylococcus aureus BAA 44 after 24 hrs by crystal violet staining-based assay; assay type: functional, organism-based; details: BAA 44, 24 h
In short: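 Static biofilm development in MRSA, read out by crystal violet staining against an untreated control. Initial screen at 150 μM. Inhibitors then went to dose-response, with IC50 taken as the concentration giving 50% inhibition of biofilm growth. Induction was judged at 50 μM: under 50% induction counted as "inducer", over 50% as "strong inducer".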

Escherichia coli [7] = experiment: Antimicrobial activity against Escherichia coli K-12 ER2718 assessed as effect on planktonic growth at IC50 after 2 to 24 hrs; assay type: organism-based
Acinetobacter baumannii [8] = experiment: Antimicrobial activity against Acinetobacter baumannii 19606 assessed as effect on planktonic growth at IC50 after 2 to 24 hrs; design: species or system ATCC 19606
Escherichia coli [9] = experiment: Induction of biofilm formation in Escherichia coli K-12 ER2718 assessed as concentration required for 25% promotion of biofilm formation after 24 hrs by crystal violet staining-based assay; assay type: functional
In short: (§1)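 For strong inducers of E. coli biofilm, dose-response curves were run in the static crystal violet assay. PC25, PC50 and PC75 are the concentrations promoting biofilm formation by 25%, 50% and 75%.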

Staphylococcus aureus [10] = experiment: Antimicrobial activity against methicillin-resistant Staphylococcus aureus BAA 44 assessed as effect on planktonic growth at IC50 after 2 to 24 hrs by colony count method; assay type: organism-based; details: in vivo
Staphylococcus aureus [11] = experiment: Antimicrobial activity against Staphylococcus aureus 29213 assessed as effect on planktonic growth at IC50 after 2 to 24 hrs by colony count method; assay type: organism-based; details: in vivo
Escherichia coli [12] = experiment: Antimicrobial activity against Escherichia coli K-12 ER2718 assessed as effect on planktonic growth at PC50 after 2 to 24 hrs; assay type: organism-based
Escherichia coli [13] = experiment: Reversal of N-(2-(4-(((3aR,8aR)-1,2,3,3a,8,8a-hexahydropyrrolo[2,3-b]indol-3a-yl)methyl)-1H-1,2,3-triazol-1-yl)ethyl)-4-hexylbenzamide-induced biofilm inhibition in Escherichia coli K-12 ER2718 at PC50 relative to control; assay type: functional; design: scale not given: the % may be the effect or the level left
In short: (§2)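 E. coli static crystal violet biofilm assay. The inducer was added at its PC25, PC50 or PC75 concentration together with the reference inhibitor at a fixed concentration. Reversal was taken as the reduction in the inhibitor's anti-biofilm activity.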

Escherichia coli [14] = experiment: Antimicrobial activity against Escherichia coli K-12 ER2718 assessed as effect on planktonic growth at PC75 in presence of N-(2-(4-(((3aR,8aR)-1,2,3,3a,8,8a-hexahydropyrrolo[2,3-b]indol-3a-yl)methyl)-1H-1,2,3-triazol-1-yl)ethyl)-4-hexylbenzamide; assay type: organism-based; details: in vivo
Escherichia coli [15] = experiment: Induction of biofilm formation in Escherichia coli K-12 ER2718 assessed as concentration required for 75% promotion of biofilm formation after 24 hrs by crystal violet staining-based assay; assay type: functional; in short: as §1
Escherichia coli [16] = experiment: Antimicrobial activity against Escherichia coli K-12 ER2718 assessed as effect on planktonic growth at IC50 after 2 to 24 hrs by colony count method; assay type: organism-based
Escherichia coli [17] = experiment: Induction of biofilm formation in Escherichia coli K-12 ER2718 assessed as concentration required for 50% promotion of biofilm formation after 24 hrs by crystal violet staining-based assay; assay type: functional; in short: as §1
Staphylococcus aureus [18] = experiment: Antimicrobial activity against Staphylococcus aureus 29213 assessed as effect on planktonic growth at IC50 after 2 to 24 hrs; assay type: organism-based; details: in vivo
Escherichia coli [19] = experiment: Reversal of N-(2-(4-(((3aR,8aR)-1,2,3,3a,8,8a-hexahydropyrrolo[2,3-b]indol-3a-yl)methyl)-1H-1,2,3-triazol-1-yl)ethyl)-4-hexylbenzamide-induced biofilm inhibition in Escherichia coli K-12 ER2718 at PC25 relative to control; assay type: functional; design: scale not given: the % may be the effect or the level left; in short: as §2
Escherichia coli [20] = experiment: Antimicrobial activity against Escherichia coli K-12 ER2718 assessed as effect on planktonic growth at PC25 after 2 to 24 hrs; assay type: organism-based
Escherichia coli [21] = experiment: Reversal of N-(2-(4-(((3aR,8aR)-1,2,3,3a,8,8a-hexahydropyrrolo[2,3-b]indol-3a-yl)methyl)-1H-1,2,3-triazol-1-yl)ethyl)-4-hexylbenzamide-induced biofilm inhibition in Escherichia coli K-12 ER2718; assay type: functional, organism-based; in short: as §2
Acinetobacter baumannii [22] = experiment: Inhibition of biofilm formation in Acinetobacter baumannii 19606 at 150 uM after 24 hrs by crystal violet staining-based assay relative to control; assay type: functional; details: ATCC 19606 = CIP 70.34 = JCM 6841, 24 h
Staphylococcus aureus [23] = experiment: Inhibition of biofilm formation in Staphylococcus aureus 29213 after 24 hrs by crystal violet staining-based assay; assay type: functional, organism-based; details: Staphylococcus aureus, 29213, 24 h
In short: (§3)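 Compounds active in the 150 μM screen were taken into dose-response studies under static conditions with a crystal violet read-out. IC50 is the concentration that inhibits 50% of biofilm growth relative to an untreated control.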

Escherichia coli [24] = experiment: Antimicrobial activity against Escherichia coli K-12 ER2718 assessed as effect on planktonic growth at PC25 after 2 to 24 hrs by colony count method; assay type: organism-based
Escherichia coli [25] = experiment: Antimicrobial activity against Escherichia coli K-12 ER2718 assessed as effect on planktonic growth at PC50 after 2 to 24 hrs by colony count method; assay type: organism-based; details: in vivo
Escherichia coli [26] = experiment: Antimicrobial activity against Escherichia coli K-12 ER2718 assessed as effect on planktonic growth at PC75 after 2 to 24 hrs; assay type: organism-based; details: in vivo
Escherichia coli [27] = experiment: Induction of biofilm formation in Escherichia coli K-12 ER2718 at 50 uM after 24 hrs by crystal violet staining-based assay relative to control; assay type: functional
In short: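 Static biofilm assay with compounds at 50 μM and crystal violet read-out, relative to an untreated control. Compounds increasing biofilm by less than 50% were called inducers, and by more than 50% strong inducers.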

Escherichia coli [28] = experiment: Reversal of N-(2-(4-(((3aR,8aR)-1,2,3,3a,8,8a-hexahydropyrrolo[2,3-b]indol-3a-yl)methyl)-1H-1,2,3-triazol-1-yl)ethyl)-4-hexylbenzamide-induced biofilm inhibition in Escherichia coli K-12 ER2718 at PC75 relative to control; assay type: functional; design: scale not given: the % may be the effect or the level left; in short: as §2
Acinetobacter baumannii [29] = experiment: Antimicrobial activity against Acinetobacter baumannii 19606 assessed as effect on planktonic growth at IC50 after 2 to 24 hrs by colony count method; design: species or system ATCC 19606
Escherichia coli [30] = experiment: Inhibition of biofilm formation in Escherichia coli K-12 ER2718 after 24 hrs by crystal violet staining-based assay; assay type: functional, organism-based; details: K-12 ER2718, 24 h; in short: as §3

CCCCCCc1ccc(C(=O)NCCn2cc(Cc3c[nH]c4ccccc34)nn2)cc1
Activity (Escherichia coli [1]): Non-toxic
Activity (Staphylococcus aureus [2]): Non-toxic
Activity (Escherichia coli [3]): Non-toxic
Activity (Escherichia coli [4]): Non-toxic
Activity (Escherichia coli [5]): Non-toxic
IC50 (Staphylococcus aureus [6]): 313 µM
Activity (Escherichia coli [7]): Non-toxic
Activity (Acinetobacter baumannii [8]): Non-toxic
Activity (Escherichia coli [9]): 47.8 µM
Activity (Staphylococcus aureus [10]): Non-toxic
Activity (Staphylococcus aureus [11]): Non-toxic
Activity (Escherichia coli [12]): Non-toxic
Activity (Escherichia coli [13]): 47%
Activity (Escherichia coli [14]): Non-toxic
Activity (Escherichia coli [15]): 160.7 µM
Activity (Escherichia coli [16]): Non-toxic
Activity (Escherichia coli [17]): 82.6 µM
Activity (Staphylococcus aureus [18]): Non-toxic
Activity (Escherichia coli [19]): 7.7%
Activity (Escherichia coli [20]): Non-toxic
Activity (Escherichia coli [21]): Dose-dependent effect
inhibition at 150 µM (Acinetobacter baumannii [22]): 25%
IC50 (Staphylococcus aureus [23]): 174 µM
Activity (Escherichia coli [24]): Non-toxic
Activity (Escherichia coli [25]): Non-toxic
Activity (Escherichia coli [26]): Non-toxic
Activity (Escherichia coli [27]): >50%
Activity (Escherichia coli [28]): 87%
Activity (Acinetobacter baumannii [29]): Non-toxic

CCCCCCc1ccc(C(=O)NCCn2cc(C[C@@]34CCN[C@@H]3Nc3ccccc34)nn2)cc1
IC50 (Staphylococcus aureus [6]): 3.4 µM
IC50 (Escherichia coli [30]): 100 µM
IC50 (Staphylococcus aureus [23]): 12.5 µM
